Measured values of several laboratories.
Each line is one published result; the experiments were not run side by side.
ADRA2A: Alpha-2A adrenergic receptor (ADRA2A, Homo sapiens, UniProt P08913)
CA1: Carbonic anhydrase 1 (CA1, Homo sapiens, UniProt P00915)
CA2: Carbonic anhydrase 2 (CA2, Homo sapiens, UniProt P00918)

SMILES | target | effect on | action | technique | Ki [nM]
Cc1cc(Oc2ncccc2CN2CCN(c3ccccc3C#N)CC2)ccc1-c1c(C)c(=O)[nH]c(=O)n1C | ADRA2A | ligand displacement | – | radioligand | 128
O=C(Oc1ccc(Br)cc1)c1ccc(=O)oc1 | CA1 | enzyme activity | inhibitor | stopped-flow | > 100000
NS(=O)(=O)c1nnc(NC(=O)CN2CCC(F)CC2)s1 | CA1 | enzyme activity | inhibitor | stopped-flow | 68.2
O=C(NCc1cn(-c2ccccc2)nn1)c1ccc(=O)oc1 | CA1 | enzyme activity | inhibitor | stopped-flow | > 100000
Nc1nc2c(ncn2COCCO)c(=O)[nH]1 | CA2 | enzyme activity | inhibitor | absorbance | 8680
O=C(Oc1ccc(-c2ccccc2)cc1)c1ccc(=O)oc1 | CA1 | enzyme activity | inhibitor | stopped-flow | > 100000
CCOCCn1c(C2CCN(CCc3ccc(C(C)(C)C(=O)O)cc3)CC2)nc2ccccc21 | CA1 | enzyme activity | inhibitor | – | 9530
Cc1cc(Oc2ncccc2CN2CCN(c3ccccc3C)CC2)ccc1-c1c(C)c(=O)[nH]c(=O)n1C | ADRA2A | ligand displacement | – | radioligand | 59.4
O=C(O)COCCN1CCN(C(c2ccccc2)c2ccc(Cl)cc2)CC1 (stereo not drawn) | CA1 | enzyme activity | inhibitor | – | 9900
CCN1/C(=C/C(C)=O)Sc2ccc(F)cc21 | ADRA2A | ligand displacement | – | radioligand | 50300
NS(=O)(=O)c1cnc(NC(=O)CC2CCCCC2)s1 | CA1 | enzyme activity | inhibitor | stopped-flow | 1580
CCOC(=O)N1CCC(=C2c3ccc(Cl)cc3CCc3cccnc32)CC1 | CA1 | enzyme activity | inhibitor | – | 8090
COc1ccc(-n2cc(COC(=O)c3ccc(=O)oc3)nn2)cc1 | CA1 | enzyme activity | inhibitor | stopped-flow | > 100000
Cc1cc(Oc2ncccc2CN2CCN(c3ccc(Cl)cc3)CC2)ccc1-c1c(C)c(=O)[nH]c(=O)n1C | ADRA2A | ligand displacement | – | radioligand | 576
O=c1[nH]c(=O)n([C@H]2C[C@H](O)[C@@H](CO)O2)cc1/C=C/Br | CA1 | enzyme activity | inhibitor | – | 8390
Cc1cc(Oc2ncccc2CN2CCN(c3cccc(Cl)c3)CC2)ccc1-c1c(C)c(=O)[nH]c(=O)n1C | ADRA2A | ligand displacement | – | radioligand | 161
Cc1cccc(CC(=O)Nc2nnc(S(N)(=O)=O)s2)c1 | CA1 | enzyme activity | inhibitor | stopped-flow | 42.4
Cc1cc(Oc2ncccc2CN2CCN(c3ccccc3O)CC2)ccc1-c1c(C)c(=O)[nH]c(=O)n1C | ADRA2A | ligand displacement | – | radioligand | 57
Cc1ccc(OC(=O)c2ccc(=O)oc2)cc1 | CA1 | enzyme activity | inhibitor | stopped-flow | > 100000
CC(C)(C(=O)O)c1ccc(C(O)CCCN2CCC(C(O)(c3ccccc3)c3ccccc3)CC2)cc1 (stereo not drawn) | CA1 | enzyme activity | inhibitor | – | 13100
Cc1cc(Oc2ncccc2CN2CCN(c3ccccc3[N+](=O)[O-])CC2)ccc1-c1c(C)c(=O)[nH]c(=O)n1C | ADRA2A | ligand displacement | – | radioligand | 146
CC1=C(/C=C/C(C)=C/C=C/C(C)=C\C(=O)O)C(C)(C)CCC1 | CA2 | enzyme activity | inhibitor | absorbance | 6900
Cc1ccc(CCC(=O)Nc2nnc(S(N)(=O)=O)s2)cc1 | CA2 | enzyme activity | inhibitor | stopped-flow | 11.8
Cc1cc(Oc2ncccc2CN2CCN(c3c(C)cccc3C)CC2)ccc1-c1c(C)c(=O)[nH]c(=O)n1C | ADRA2A | ligand displacement | – | radioligand | 731
COc1ccc(-n2cc(CNC(=O)c3ccc(=O)oc3)nn2)cc1 | CA1 | enzyme activity | inhibitor | stopped-flow | > 100000
Cc1cc(Oc2ncccc2CN2CCN(c3ccc([N+](=O)[O-])cc3C(F)(F)F)CC2)ccc1-c1c(C)c(=O)[nH]c(=O)n1C | ADRA2A | ligand displacement | – | radioligand | 2110
NS(=O)(=O)c1nnc(NC(=O)C2CCC3(CCCCC3)C2)s1 (stereo not drawn) | CA1 | enzyme activity | inhibitor | stopped-flow | 220
